Measurements of several laboratories.
Protocols differ between the studies behind these lines.
Target: D(1A) dopamine receptor (DRD1, Homo sapiens, UniProt P21728)

Structure (SMILES) | assay | setting | endpoint | result
COc1ccc(S(=O)(=O)N2CCCCC2)cc1C | ligand displacement, radioligand | 10 µM | inhibition | < 30%
c1ccc(C(NCCNC(c2ccccc2)c2ccccc2)c2ccccc2)cc1 | cell-free assay | 10 µM | inhibition | 24%
Cn1cncc1[C@@](O)(COc1ccc(C#N)cc1-c1ccc(OC(F)(F)F)cc1)c1ccc(C#N)cc1 | ligand displacement | 10 µM | inhibition | 19%
Clc1ccc2c(C3CCN(CCc4c[nH]c5ccccc45)CC3)c[nH]c2c1 | ligand displacement, radioligand | 10 µM | inhibition | 100%
COCc1c(-c2cc3cc(C)cc(OC)c3s2)c2c(N)ncnn2c1CN1CCNC(=O)C1 | ligand displacement, radioligand | 10 µM | inhibition | 10%
Cc1c(N2CCNCC2)nc2ccc(Br)cc2c1C(=O)NC[C@H](CCC(=O)O)c1ccccc1Cl | ligand displacement | 10 µM | inhibition | 31.6%
C[C@H](C(=O)N[C@H]1COc2ccccc2[C@@H]1S(C)(=O)=O)c1ccc(F)cc1 | cell-free assay | 10 µM | inhibition | -6%
CCN(CC)CCCC[C@H](NC(=O)[C@H](CC(C)C)NC(=O)[C@H](C)NC(=O)[C@H](Cc1ccccc1)NC(=O)c1ccc(C(C)(C)C)cc1)C(=O)N[C@@H](CO)C(=O)OC | ligand displacement, radioligand | 10 µM | inhibition | 4%
Nc1ncc(-c2nc(N3CCOCC3)nc(N3CCOCC3)n2)c(C(F)F)n1 | cell-free assay, radioligand | 10 µM | remaining signal | 90.9%
CC(C)N1CCC[C@H]1CNC(=O)c1cn(C2CCCC2)c(=O)c2c1c1ccccc1n2C | ligand displacement, radioligand | 10 µM | inhibition | 5%
CN(CCN1CCC(OC(=O)Nc2ccccc2-c2ccccc2)CC1)C(=O)c1ccc(CN2CCC(C(N)=O)CC2)cc1 | ligand displacement, radioligand | 1 µM | inhibition | 1%
CC(Cc1ccccc1)NCCn1cnc2c1c(=O)n(C)c(=O)n2C (stereo not drawn) | ligand displacement, radioligand | 10 µM | inhibition | 8%
